Here are results for 3 compounds from paper PMC11015380 (Heliyon, 2024).

The structures appear in SMILES notation.

The subject of data set [1] is AGS (G12D). Put plainly: WST cell viability assay, AGS cells. Format: cell-based. Particulars: Homo sapiens, 72 h, read-out: IC50 AGS (G12D).
The subject of data set [2] is Hek293 (Normal). Put plainly: WST cell viability assay, Hek293 cells. The following applies: Homo sapiens, HEK293, 72 h, read-out: IC50 Hek293 (Normal). Format: cell-based.
The test system of data set [3] is AsPC1 (G12D). Nature of the data set: WST cell viability assay, AsPC1 cells. Format: cell-based. The following applies: Homo sapiens, ASPC1, 72 h, read-out: IC50 AsPC1 (G12D).
The target of data set [4] is KRAS-GTP (active KRAS) in AGS cells (Homo sapiens, UniProt P01116, G12D). Put plainly: GST-RBD pulldown assay, AGS cells. Format: cell-based. The following applies: 5 or 7.5 μM, 24 h. A digest of the protocol:
(§1)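 AGS or MKN1 cells were exposed to DMSO or test compound (0, 5, 7.5 μM) for 24 h and lysed in 1X passive lysis buffer. Lysate (400 μg protein) was incubated overnight with glutathione–GST-RBD to capture GTP-bound KRAS. Pulled-down protein was immunoblotted with anti-KRAS antibody, and band intensity was quantified (n = 2).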

Data set [5] concerns AGS cells. Nature of the data set: Annexin V-FITC/PI apoptosis detection assay, AGS cells. Format: cell-based. Particulars: AGS, 0, 2.5, and 5 μM, 24 h, flow cytometry. The gist of the method: (§2)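 AGS or MKN1 cells were seeded at 3–5 × 10^5 cells/well in 6-well plates and grown overnight. They were treated with test compound at 0, 2.5 or 5 μM for 24 h. Cells were harvested, PBS-washed and resuspended in 1X binding buffer.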
On the technique in general: In flow cytometry, cells or beads pass a laser one at a time.

Data set [6] deals with MKN1 (KRAS wild-type) cells. Nature of the data set: Annexin V-FITC/PI apoptosis detection assay, MKN1 cells. Format: cell-based. Particulars: MKN1, 0, 2.5, and 5 μM, 24 h, flow cytometry. The gist of the method: as §2
For data set [7], the system named is pERK, pAKT, pS6, cleaved PARP in AGS cells. Put plainly: Immunoblotting of KRAS downstream signals and PARP, AGS cells. The following applies: 5 or 7.5 μM, 24 h. Format: cell-based. The gist of the method: (§3)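 Cells (3–5 × 10^5/well, 6-well plates) were grown overnight, then given DMSO or test compound at 5 or 7.5 μM for 24 h. Lysis was in RIPA with protease/phosphatase inhibitors, with BCA protein assay. Equal protein was run on 8–12% SDS-PAGE and transferred to nitrocellulose. Blots were blocked in 5% milk/TBST, probed overnight at 4 °C (ERK, pERK, AKT, pAKT, S6, pS6, PARP), then HRP secondary 1 h, ECL. Bands were normalised to β-actin (n = 2).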
Background: A western blot detects proteins with antibodies after separation by electrophoresis.

The subject of data set [8] is AsPC1 tumor. Nature of the data set: In vivo antitumor efficacy study, AsPC1 xenograft. Further details: species or system female BALB/c nude mice. Particulars: 15 mg/kg i.p. once daily for 14 days. The gist of the method:
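Female BALB/c nude mice (5–6 weeks) received 5.0 × 10^6 AsPC1 cells s.c. into the right hind flank in PBS. At tumour volume >100 mm3, mice were randomised to vehicle or test compound at 15 mg/kg i.p. once daily for 14 days (10% DMSO, 40% PEG300, 5% Tween-80, 45% saline; 200 μL/mouse). Tumours were measured by caliper thrice weekly and body weight twice weekly. TGI (%) = (1 − RTVtreatment/RTVcontrol) × 100, with RTV relative to day 0.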

Data set [9] has as its target KRAS-GTP (active KRAS) in MKN1 cells (Homo sapiens, UniProt P01116). Put plainly: GST-RBD pulldown assay, MKN1 cells. Format: cell-based. The following applies: MKN1, 5 or 7.5 μM, 24 h. A digest of the protocol: as §1
In data set [10] the test system is KRAS downstream proteins, including PARP, in MKN1 cells. Nature of the data set: Immunoblotting of KRAS downstream signals and PARP, MKN1 cells. Format: cell-based. The following applies: MKN1, 5 or 7.5 μM, 24 h. A digest of the protocol: as §3
Data set [11] relates to SNU1197 (G12D). Put plainly: WST cell viability assay, SNU1197 cells. Format: cell-based. Particulars: 72 h, read-out: IC50 SNU1197 (G12D).

One may read the IC50 as the concentration that gives 50% inhibition.

Regarding `Cc1nc(-c2ccc(Cl)cc2)nc(N2CCC3(CC2)CNC3)c1Cc1ccccc1` [PY1-2, 7-(5-benzyl-2-(4-chlorophenyl)-6-methylpyrimidin-4-yl)-2,7-diazaspiro[3.5]nonane, 2,2,2-trifluoroacetic acid], the figures for the half-maximal inhibitory concentration (IC50) in data set [1], in data set [2] and in data set [3] were 3.3 ± 0.6 µM, 9.1 ± 0.7 µM and 10.9 ± 0.4 µM, respectively.

As for `Cl.c1ccc(CN(Cc2ccccc2)c2nc(N3CCC4(CC3)CNC4)c3ncn(Cc4ccccc4)c3n2)cc1` [PU1-1, N,N,9-tribenzyl-6-(2,7-diazaspiro[3.5]nonan-7-yl)-9H-purin-2-amine hydrogen chloride], the IC50 in data set [1] was 3.2 ± 0.4 µM; in [2], 9.2 ± 0.2 µM; in data set [3], 5.9 ± 0.3 µM; in [11], 3.8 ± 0.8 µM. For the same compound, in data set [4], the KRAS-GTP levels result was “significantly downregulated”. Moreover, the “proportion of early (LR) and late apoptotic (UR) cells” value in [5] is listed as “increased”. Further, the apoptosis result in [6] is “did not show significant apoptosis”. In addition, the “pERK, pAKT, and pS6 levels” value in data set [7] is “significantly decreased”. Moreover, the “levels of cleaved PARP” value in data set [7] (versus DMSO-treated group) is on record as “significantly increased”. Also, the “body weight change during treatment” value in data set [8] was “no noticeable weight loss”. Besides, the “TGI (tumor growth inhibition)” value in [8] (day 14) came out at 42%. Further, the KRAS-GTP protein expression result in data set [9] is on record as “no protein expression changes”. Further, the “KRAS downstream proteins, including PARP, expression” value in data set [10] is “no protein expression changes”.

On to `C#Cc1c(F)ccc2cc(O)cc(-c3ncc4c(N5CC6CCC(C5)N6)nc(OC[C@@]56CCCN5C[C@H](F)C6)nc4c3F)c12` [MRTX1133, reference compound], for which the IC50 in [1] turned out to be 0.0065 µM; in [2], 19.7 µM; in [3], 0.062 µM; in [11], 0.037 µM.
